Assay results published in ChEMBL document CHEMBL4715734, “Discovery of the Potent and Selective M1 PAM-Agonist N-[(3R,4S)-3-Hydroxytetrahydro-2H-pyran-4-yl]-5-methyl-4-[4-(1,3-thiazol-4-yl)benzyl]pyridine-2-carboxamide (PF-06767832): Evaluation of Efficacy and Cholinergic Side Effects” (J Med Chem, 2016).
pEC50, pIC50: −log10 of the molar value. ≈ marks a conversion by molar mass, not a printed value. Calls of active or inactive are those of the source. No cut-off for these calls is given here.

Columns and labels:
[1] = Toxicity in rat assessed as increase in food intake at 10 mg/kg, po administered for 14 days; format: organism-based; details: in vivo, 336 h, time 14 day
Procedure, shortened: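 Two-week repeat-dose toxicity study in rats. Oral dosing in 0.5% methylcellulose at 3, 10, 30 (males)/15 (females) mg/kg, N=4/sex/dose. Food intake, body weight gain and histopathology were assessed.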

[2] = Partial agonist activity at muscarinic M2/M3 receptor in Hartley guinea pig ileum assessed as stimulation of contraction; format: tissue-based; details: Cavia porcellus
Procedure, shortened: (§1)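 Agonist mode used a guinea pig ileum tissue bath with the compound applied alone. Concentration–response curves were run with or without the non-selective muscarinic antagonist atropine. Contraction was expressed relative to the maximal carbachol response.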

[3] = target: T1, Muscarinic acetylcholine receptor M5 (Homo sapiens, UniProt P08912); assay: Agonist activity at human recombinant muscarinic M5 receptor stably expressed in CHO cells assessed as increase in intracellular calcium level up to 10 uM incubated for 10 mins by Fluo-8AM dye based FLIPR TETRA method; format: cell-based
T1 sequence (P08912 whole entry): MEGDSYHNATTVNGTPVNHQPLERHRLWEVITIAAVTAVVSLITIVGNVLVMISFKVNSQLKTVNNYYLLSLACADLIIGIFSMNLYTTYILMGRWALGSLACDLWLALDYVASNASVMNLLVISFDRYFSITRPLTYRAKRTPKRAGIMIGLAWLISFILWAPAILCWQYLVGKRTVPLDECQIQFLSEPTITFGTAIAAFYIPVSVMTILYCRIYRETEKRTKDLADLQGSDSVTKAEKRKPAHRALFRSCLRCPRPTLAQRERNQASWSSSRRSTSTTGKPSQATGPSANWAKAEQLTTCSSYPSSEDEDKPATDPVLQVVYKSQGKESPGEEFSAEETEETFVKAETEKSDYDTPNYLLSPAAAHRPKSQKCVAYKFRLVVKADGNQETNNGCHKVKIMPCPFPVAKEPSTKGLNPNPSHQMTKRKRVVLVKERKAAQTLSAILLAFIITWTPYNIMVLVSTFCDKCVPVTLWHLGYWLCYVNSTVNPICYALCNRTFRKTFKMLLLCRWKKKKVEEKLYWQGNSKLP

[4] = Unbound plasma concentration in amphetamine-induced C57BL/6J mouse model of hyperlocomotion at 1 mg/kg, sc measured after 1 hr; format: ADME, organism-based; details: in vivo
Procedure, shortened: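 Satellite PK animals from the mouse aLMA study, N=2/dose. Dosed subcutaneously with a solution in 5/15/80 DMSO/Solutol/water. Plasma and brain were sampled at T = 1 h.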

[5] = target: T2, Muscarinic acetylcholine receptor M1 (Homo sapiens) (UniProt P11229); assay: Binding affinity to human muscarinic M1 receptor stably expressed in CHO cells assessed as increase in intracellular calcium level measured after 10 mins by Fluo-8AM dye based FLIPR TETRA method; format: cell-based; details: filed as positive allosteric modulator
T2 sequence (whole entry): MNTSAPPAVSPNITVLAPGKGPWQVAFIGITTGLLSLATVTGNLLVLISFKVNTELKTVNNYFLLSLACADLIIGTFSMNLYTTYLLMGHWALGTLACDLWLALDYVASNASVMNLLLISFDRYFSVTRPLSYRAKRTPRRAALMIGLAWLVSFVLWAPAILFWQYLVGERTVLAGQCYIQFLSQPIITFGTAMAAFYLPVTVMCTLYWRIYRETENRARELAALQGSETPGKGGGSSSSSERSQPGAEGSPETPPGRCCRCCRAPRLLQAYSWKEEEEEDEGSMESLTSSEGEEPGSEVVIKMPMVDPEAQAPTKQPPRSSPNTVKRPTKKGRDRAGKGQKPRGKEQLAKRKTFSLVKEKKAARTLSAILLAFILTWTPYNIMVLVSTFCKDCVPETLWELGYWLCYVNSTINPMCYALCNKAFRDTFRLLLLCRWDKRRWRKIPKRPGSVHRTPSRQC

[6] = Toxicity in dog assessed as induction of soft stool at 45 mg/kg, po using spray-dried dispersion formulation measured after 45 mins; format: organism-based, Canis lupus familiaris; details: in vivo, 0.75 h
[7] = Clearance in rat at 1 mg/kg, iv administered as single bolus dose; format: ADME, organism-based; details: in vivo
[8] = Partial agonist activity at muscarinic M2/M3 receptor in Hartley guinea pig ileum assessed as stimulation of contraction in presence of mAChR antagonist atropine; format: tissue-based, Cavia porcellus; procedure, shortened: as §1
[9] = Oral bioavailability in dog at 0.5 mg/kg; format: ADME, organism-based, Canis lupus familiaris; details: in vivo
[10] = Toxicity in male rat assessed as increase in body weight at 30 mg/kg, po administered for 14 days; details: in vivo, 336 h
[11] = target: T2, Muscarinic acetylcholine receptor M1 (Homo sapiens); assay: Positive allosteric modulation of human muscarinic M1 receptor expressed in CHO cells assessed as increase in ACh-induced displacement of [3H]-NMS from M1 receptor at 10 uM by scintillation counting method relative to Ach alone; format: cell-based; details: filed as positive allosteric modulator
[12] = Toxicity in male Beagle dog assessed as decrease in RR interval at 3 mg/kg, po administered as single dose observed upto 9 hrs post last dose by telemetry; format: organism-based, Canis lupus familiaris; details: in vivo
Procedure, shortened: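 Crossover telemetry study in dogs at three oral doses (0.3, 1 and 3 mg/kg), N=4. Endpoints were blood pressure, maximum systolic left ventricular pressure, LV +dP/dt max, activity, heart rate, and RR, QT and QTc intervals, followed up to 9 h post dose.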

[13] = Permeability of compound in MDCKII-LE cells; format: ADME, cell-based, Canis lupus familiaris; details: dog, MDCK; read-out: permeability
[14] = Ratio of AUC in C57BL/6 mouse brain to plasma at 1 mg/kg, sc; format: ADME, organism-based; details: brain and plasma, read-out: Ratio AUC
[15] = fAUC (0 to 24 hrs) in rat at 10 mg/kg, po administered for 14 days; format: ADME, organism-based; details: in vivo, 336 h, time 14 day
Procedure, shortened: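 2-week repeat oral dosing in rats, 0.5% methylcellulose formulation; N=4/sex/dose; doses 3, 10, 30 (males)/15 (females) mg/kg; unbound exposures reported per dose and sex.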

[16] = tested on: Rattus norvegicus; assay: Reversal of scopolamine-induced spatial learning in Wistar rat model at 0.32 mg/kg, po administered 15 min before training followed by 30 mins later administration with scopolamine measured after 24 hrs by Morris water maze test
[17] = target: cGMP-dependent 3',5'-cyclic phosphodiesterase (Homo sapiens, UniProt O00408); assay: Inhibition of PDE2A (unknown origin)
Sequence of cGMP-dependent 3',5'-cyclic phosphodiesterase (O00408 whole entry): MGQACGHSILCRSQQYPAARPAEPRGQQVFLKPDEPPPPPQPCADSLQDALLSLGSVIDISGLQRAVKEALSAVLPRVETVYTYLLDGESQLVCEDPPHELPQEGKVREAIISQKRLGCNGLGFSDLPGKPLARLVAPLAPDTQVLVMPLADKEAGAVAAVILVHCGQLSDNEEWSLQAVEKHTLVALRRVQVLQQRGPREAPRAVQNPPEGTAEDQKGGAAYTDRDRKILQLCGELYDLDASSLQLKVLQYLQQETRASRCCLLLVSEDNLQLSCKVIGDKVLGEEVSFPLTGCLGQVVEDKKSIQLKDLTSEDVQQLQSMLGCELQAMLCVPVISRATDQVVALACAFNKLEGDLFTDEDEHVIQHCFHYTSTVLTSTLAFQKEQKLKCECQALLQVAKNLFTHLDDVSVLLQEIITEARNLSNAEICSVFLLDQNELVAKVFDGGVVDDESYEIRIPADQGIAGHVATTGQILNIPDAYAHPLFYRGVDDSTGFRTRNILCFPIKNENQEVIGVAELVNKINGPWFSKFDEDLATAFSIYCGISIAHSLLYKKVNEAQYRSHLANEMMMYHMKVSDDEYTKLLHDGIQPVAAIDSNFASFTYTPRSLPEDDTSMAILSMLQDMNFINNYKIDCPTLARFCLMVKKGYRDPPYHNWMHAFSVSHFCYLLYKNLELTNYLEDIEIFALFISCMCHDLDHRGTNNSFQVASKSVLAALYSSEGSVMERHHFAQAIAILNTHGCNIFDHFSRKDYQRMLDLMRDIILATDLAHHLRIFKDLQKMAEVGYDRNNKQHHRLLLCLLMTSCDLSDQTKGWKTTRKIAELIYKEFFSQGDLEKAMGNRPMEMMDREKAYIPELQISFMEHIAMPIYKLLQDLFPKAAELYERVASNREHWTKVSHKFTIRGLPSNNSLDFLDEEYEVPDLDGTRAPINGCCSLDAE

[18] = Unbound plasma concentration in […] in Sprague-Dawley rat model at 3.2 mg/kg, sc measured after 1.67 hrs; format: ADME, organism-based; details: in vivo
Procedure, shortened: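 Randomly selected animals (N=2/dose) at the end of the rat PPI study, T = 1.67 h. Dosed subcutaneously as a suspension in 0.5% methylcellulose in water. Plasma and brain concentrations were averaged.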

[19] = Lipophilicity, log D of compound; format: physicochemical; details: octanol/water
[20] = Toxicity in dog at 1 mg/kg, po using spray-dried dispersion formulation; format: organism-based, Canis lupus familiaris; details: in vivo
[21] = Aqueous solubility of compound at pH 6.5; format: physicochemical; details: buffer
[22] = Unbound plasma concentration in CD-1 mouse at 3.2 mg/kg, sc measured after 2 hrs by LC-MS/MS analysis; format: ADME, organism-based; details: in vivo
[23] = Oral bioavailability in rat at 0.5 mg/kg; format: ADME, organism-based; details: in vivo

pEC50 [2]: 6.45
Activity [3]: Not Active
Cp(f) [4]: 76.1 nM
Ka [5]: 2 µM
clearance [7]: 3.29 mL/min/kg
Activity [8]: Not Active
bioavailability [9]: 43%
fold change (FC) [11]: 339
Papp [13]: 22 ×10⁻⁶ cm/s
Kp [14]: 0.2
fAUC [15]: 5.739 µM·h
pIC50 [17]: 5.51
Cp(f) [18]: 123 nM
logD [19]: 2.2
solubility [21]: 2.7 µg/mL (≈ 6.59 µM)
Cp(f) [22]: 176 nM
bioavailability [23]: 112%
Structure (SMILES): Cc1cnc(C(=O)N[C@H]2CCOC[C@@H]2O)cc1Cc1ccc(-c2cscn2)cc1
Activity [1]: Non-Toxic
Activity [6]: Toxic
Activity [10]: Non-Toxic
Activity [12]: Toxic
Activity [16]: Active
Activity [20]: Non-Toxic
